Laboratory results published in ChEMBL document CHEMBL3871270, “Structural and Biochemical Characterization of the Interaction of Tubulin with Potent Natural Analogues of Podophyllotoxin” (J Nat Prod, 2016).
Activity calls are given as the source filed them. No cut-off for these calls is given here.

Experiments:
[1] = Cytotoxicity against human A549 cells assessed as decrease in cell viability after 48 hrs by MTT assay; format: functional, cell-based; conditions: A549, 48 h
Procedure, shortened: (§1)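 A549 lung and A2780 ovarian human carcinoma cells were treated for 48 h, and viability was read by MTT assay. IC50 values are given as mean ± standard error of three independent experiments.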

[2] = Cell cycle arrest in human A549 cells assessed as accumulation at G2/M phase at 100 nM after 20 hrs by propidium iodide staining based flow cytometry; format: functional
Procedure, shortened: (§2)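 A549 cells were grown for 20 h with compound across 20 nM to 25 μM. DMSO was the negative control and paclitaxel (30−50 nM) the positive control. The percentage of cells in each cell-cycle phase was determined from flow cytometry DNA histograms.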

Homo sapiens [3] = species: Homo sapiens; test: Binding affinity to tubulin alpha/beta dimer (unknown origin) at 300 uM by STD-NMR method
Homo sapiens [4] = species: Homo sapiens; test: Inhibition of tubulin assembly (unknown origin) assessed as decrease in pelleted microtubules up to 40 uM after 20 mins
Procedure, shortened: (§3)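 Purified tubulin was assembled at 30 μM, above its 3.3 μM critical concentration, in the presence of compound. The resulting microtubules were pelleted by mild centrifugation to quantify assembly.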

[5] = Cytotoxicity against human A2780 cells assessed as decrease in cell viability after 48 hrs by MTT assay; format: functional, cell-based; conditions: A2780, 48 h; procedure, shortened: as §1
A549 [6] = test: Binding affinity to alpha-tubulin in human A549 cells assessed as induction of microtubule depolymerization by measuring formation of abnormal type 4 spindles at 100 nM after 24 hrs by immunofluorescence microscopy; format: cell-based
Procedure, shortened: (§4)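 A549 cells were exposed to compound or DMSO vehicle for 24 h. They were then stained with DM1A anti-α-tubulin monoclonal antibody for microtubules and Hoechst 33342 for DNA. Cytoplasmic microtubule networks and mitotic spindle morphology, including abnormal type IV ball-shaped spindles, were examined by immunofluorescence microscopy.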

Homo sapiens [7] = species: Homo sapiens; test: (§5) Inhibition of 2-methoxy-5-(2,3,4-trimethoxyphenyl)-2,4,6-cycloheptatrien-1-one binding to colchicine binding site of tubulin (unknown origin) by fluorescence spectroscopic analysis
Procedure, shortened: (§6)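 Tubulin binding constants (Kb) were obtained from a competition assay against the colchicine-site fluorescent probe MTC, assuming 1:1 stoichiometry.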

[8] = as §5; design: species or system Homo sapiens; procedure, shortened: as §6
Homo sapiens [9] = species: Homo sapiens; test: Inhibition of 2-methoxy-5-(2,3,4-trimethoxyphenyl)-2,4,6-cycloheptatrien-1-one binding to colchicine binding site of tubulin (unknown origin) at 10 uM by fluorescence assay
Procedure, shortened: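 Fluorescence emission spectra were recorded at 350 nm excitation for 10 μM purified tubulin plus 10 μM MTC (a colchicine-site probe), with 10 μM test compound. Reference spectra were MTC with tubulin alone and MTC alone. The result is the percent decrease in MTC fluorescence.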

Homo sapiens [10] = species: Homo sapiens; test: Binding affinity to tubulin alpha/beta dimer (unknown origin) at 100 uM by STD-NMR method
[11] = Cell cycle arrest in human A549 cells assessed as decrease in G1 phase population at 100 nM after 20 hrs by propidium iodide staining based flow cytometry; format: functional; procedure, shortened: as §2
Homo sapiens [12] = species: Homo sapiens; test: Binding affinity to tubulin alpha/beta dimer (unknown origin) by TR-NOESY NMR spectroscopy
Homo sapiens [13] = species: Homo sapiens; test: Inhibition of tubulin assembly (unknown origin) assessed as decrease in pelleted microtubules up to 30 uM after 20 mins; procedure, shortened: as §3
[14] = Cell cycle arrest in human A549 cells assessed as accumulation at G2/M phase at 25 uM after 20 hrs by propidium iodide staining based flow cytometry; format: functional
Procedure, shortened: (§7)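 A549 cells grown 20 h with compound across 20 nM to 25 μM; DMSO as negative and paclitaxel (30−50 nM) as positive control; DNA content histograms by flow cytometry give percent of cells in each cell cycle phase.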

[15] = Cell cycle arrest in human A549 cells assessed as decrease in G1 phase population at 25 uM after 20 hrs by propidium iodide staining based flow cytometry; format: functional; procedure, shortened: as §7
A549 [16] = test: Binding affinity to alpha-tubulin in human A549 cells assessed as induction of microtubule depolymerization by measuring formation of abnormal type 4 spindles at 50 uM after 24 hrs by immunofluorescence microscopy; format: cell-based
Procedure, shortened: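 A549 cells exposed 24 h, DMSO vehicle control; microtubules stained with DM1A anti-α-tubulin monoclonal antibody and DNA with Hoechst 33342; cytoplasmic microtubule network and mitotic spindle morphology scored by immunofluorescence microscopy.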

A549 [17] = test: Binding affinity to alpha-tubulin in human A549 cells assessed as induction of microtubule depolymerization by measuring formation of abnormal type 4 spindles at 1 uM after 24 hrs by immunofluorescence microscopy; format: cell-based; procedure, shortened: as §4
[18] = Cell cycle arrest in human A549 cells assessed as decrease in G1 phase population at 1 uM after 20 hrs by propidium iodide staining based flow cytometry; format: functional; procedure, shortened: as §2
[19] = Cell cycle arrest in human A549 cells assessed as accumulation at G2/M phase at 1 uM after 20 hrs by propidium iodide staining based flow cytometry; format: functional; procedure, shortened: as §2

Structure (SMILES)	IC50 [1] [nM]	Activity [2]	Activity (Homo sapiens [3])	inhibition (Homo sapiens [4]) [%]	IC50 [5] [nM]	Activity (A549 [6])	Kb (Homo sapiens [7]) [×10⁵ /M]	Kd [8] [nM]	inhibition (Homo sapiens [9])	Activity (Homo sapiens [10])	Activity [11]	Activity (Homo sapiens [12])	inhibition (Homo sapiens [13])	Activity [14]	Activity [15]	Activity (A549 [16])	Activity (A549 [17])	Activity [18]	Activity [19]
COc1cc([C@@H]2c3cc4c(cc3[C@H](O)[C@H]3COC(=O)[C@H]23)OCO4)cc(OC)c1OC [PODOFILOX]	15	70 to 80%	Active	> 80	18	Active	185	54	68%										
COc1cc([C@@H]2c3cc4c(cc3[C@H](OC(C)=O)[C@H]3COC(=O)[C@H]23)OCO4)cc(OC)c1OC	25	Active		> 80	34	Active	170	58	65%	Active	Active								
COc1ccc([C@@H]2c3cc4c(c(OC)c3C[C@H]3COC(=O)[C@@H]32)OCO4)cc1OC	33	Active			84	Active	11.8	850	43%	Active	Active	Active	Active						
COc1c2c(cc3c1OCO3)[C@@H](c1ccc3c(c1)OCO3)[C@@H]1C(=O)OC[C@@H]1C2	8670				12900				Active					Active	Active	Active			
COc1cc(C2=C3C(=O)OC[C@@H]3[C@@H](OC(C)=O)c3cc4c(cc32)OCO4)cc(OC)c1OC	263				587				17%				Active				Active	Active	Active
